From ChEMBL document CHEMBL1671796, “Development of non-peptide ligands of growth factor receptor-bound protein 2-SRC homology 2 domain using molecular modeling and NMR spectroscopy” (J Med Chem, 2011)
The source made the active and inactive calls. No cut-off for these calls is given here.

Legend:
[1] = molecular target: T1, Growth factor receptor-bound protein 2 (Homo sapiens, UniProt P62993); experiment: Displacement of biotin-Ahx-PSpYVNVQN from Grb2-SH2 at 5 mM by competition binding assay
[2] = molecular target: T1, Growth factor receptor-bound protein 2; experiment: Displacement of biotin-Ahx-PSpYVNVQN from Grb2-SH2 by competition binding assay
MCF7 [3] = experiment: Cytotoxicity against HER2-positive human MCF7 cells after 24 hrs by MTT assay; type: functional, cell-based; conditions: MCF7, 24 h
Procedure, shortened: (§1)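 Human breast cancer cells tested at 50 and 100 μM: HER2-positive MCF7 and HER2-negative MCF7 and MDA-231. N1 fibroblasts were run alongside at the same two concentrations.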

MCF7 [4] = experiment: Cytotoxicity against HER2-negative human MCF7 cells after 24 hrs by MTT assay; type: functional, cell-based; procedure, shortened: as §1
MDA-MB-231 = experiment: Cytotoxicity against HER2-negative human MDA231 cells after 24 hrs by MTT assay; type: functional, cell-based; procedure, shortened: as §1
[5] = molecular target: T1, Growth factor receptor-bound protein 2; experiment: Inhibition of HER2-Grb2 interaction in HER2-positive human MCF7 cells assessed as decrease in interaction at 50 uM by immunoblotting; type: cell-based; design: scale not given: the % may be the effect or the level left

Row | inhibition [1] [%] | IC50 [2] [µM] | Structure (SMILES) | other results
1 | < 10 | – | CC(=O)N[C@@H](Cc1ccc(OP(=O)(O)O)cc1)C(=O)NCCc1cnc[nH]1 | –
2 | < 10 | – | CC(=O)N[C@@H](Cc1ccc(OP(=O)(O)O)cc1)C(=O)NCCCN1CCCC1=O | –
3 | – | 2310 | CC(=O)NC(Cc1ccc(OP(=O)(O)O)cc1)C(=O)NCCCN1CCCNC1=O (racemic) | –
4 | < 10 | – | O=C(N[C@@H](Cc1ccc(OP(=O)(O)O)cc1)C(=O)NCCCN1CCCNC1=O)c1ccccc1 | –
5 | – | 174 | CC(=O)N[C@@H](Cc1ccc(OP(=O)(O)O)cc1)C(=O)NCCCN1CCCNC1=O | –
6 | < 10 | – | CCCC(=O)N[C@@H](Cc1ccc(OP(=O)(O)O)cc1)C(=O)NCCCN1CCCC1=O | –
7 | < 10 | – | CC(=O)N[C@@H](Cc1ccc(OP(=O)(O)O)cc1)C(=O)NCCN1CCNC1=O | –
8 | < 10 | – | CC(=O)N[C@H](Cc1ccc(OP(=O)(O)O)cc1)C(=O)NCCCN1CCCNC1=O | –
9 | – | 314 | CCCC(=O)N[C@@H](Cc1ccc(OP(=O)(O)O)cc1)C(=O)NCCCN1CCCNC1=O | –
10 | – | 56 | CC(=O)N[C@@H](Cc1ccc(OP(=O)(O)O)cc1)C(=O)NC1(CCN2CCCNC2=O)CCCCC1 | IC50 (MCF7 [3]): 100 µM; Activity (MCF7 [4]): inactive; Activity (MDA-MB-231): inactive; Activity [5]: 30%
11 | < 10 | – | O=C(N[C@@H](Cc1ccc(OP(=O)(O)O)cc1)C(=O)NCCN1CCNC1=O)c1ccccc1 | –
12 | < 10 | – | O=C(N[C@@H](Cc1ccc(OP(=O)(O)O)cc1)C(=O)NCCCN1CCCC1=O)c1ccccc1 | –
13 | – | 0.008 | O=C(O)C[C@@H](Cc1ccc(CP(=O)(O)O)cc1)C(=O)NC1(C(=O)N[C@@H](CC(=O)O)C(=O)NCCCc2cccc3ccccc23)CCCCC1 | –

Row | Structure (SMILES) | inhibition [1] [%] | IC50 [2] [µM] | other results
14 | CCCC(=O)N[C@@H](Cc1ccc(OP(=O)(O)O)cc1)C(=O)NCCN1CCNC1=O | – | 1330 | –
